ChEMBL document CHEMBL1255409, “In vitro activity of ceftaroline against 623 diverse strains of anaerobic bacteria” (2010)

Assays:
Assay type in all cases: functional
[1] = tested on: Peptoniphilus harei; experiment: Antimicrobial activity against Peptoniphilus harei under anaerobic conditions after 44 hrs by CLSI-M11-47 protocol based agar dilution method
Outline: (§1)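 Clinical isolates were stored at −70°C in 20% skim milk and identified phenotypically or by partial 16S rRNA sequencing. Each strain was subcultured twice from frozen stock. Cell paste from 48-h cultures was suspended in brucella broth to a 0.5 McFarland standard. About 10^5 CFU per spot were applied by Steers replicator to agar dilution plates prepared on the day of testing. Plates were incubated 44 h at 37°C in an anaerobic chamber. MIC was taken as the lowest concentration giving complete inhibition or marked reduction of growth versus the drug-free control.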

[2] = tested on: Fusobacterium nucleatum; experiment: Antimicrobial activity against Fusobacterium nucleatum under anaerobic conditions after 44 hrs by CLSI-M11-47 protocol based agar dilution method; outline: as §1
[3] = tested on: Clostridioides difficile; experiment: Antimicrobial activity against Clostridium difficile under anaerobic conditions after 44 hrs by CLSI-M11-47 protocol based agar dilution method
Outline: (§2)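 Reference agar dilution per CLSI M11-A7 with plates made on test day. Clinical isolates were stored at −70°C in 20% skim milk, subcultured twice, and 48-h cell paste was suspended in brucella broth to 0.5 McFarland. About 10^5 CFU/spot was applied with a Steers replicator. Plates were incubated 44 h at 37°C anaerobically. MIC was the lowest concentration giving complete inhibition or marked growth reduction versus the drug-free control.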

[4] = tested on: Peptostreptococcus anaerobius; experiment: Antimicrobial activity against Peptostreptococcus anaerobius under anaerobic conditions after 44 hrs by CLSI-M11-47 protocol based agar dilution method; outline: as §1
[5] = tested on: Clostridium cadaveris; experiment: Antimicrobial activity against Clostridium cadaveris under anaerobic conditions after 44 hrs by CLSI-M11-47 protocol based agar dilution method; outline: as §2
[6] = tested on: Slackia exigua; experiment: Antimicrobial activity against Slackia exigua under anaerobic conditions after 44 hrs by CLSI-M11-47 protocol based agar dilution method; outline: as §1
[7] = tested on: Anaerococcus prevotii; experiment: Antimicrobial activity against Anaerococcus prevotii under anaerobic conditions after 44 hrs by CLSI-M11-47 protocol based agar dilution method; outline: as §2
[8] = tested on: Clostridium tertium; experiment: Antimicrobial activity against Clostridium tertium under anaerobic conditions after 44 hrs by CLSI-M11-47 protocol based agar dilution method; outline: as §2
[9] = tested on: Hoylesella loescheii; experiment: Antimicrobial activity against Prevotella loescheii under anaerobic conditions after 44 hrs by CLSI-M11-47 protocol based agar dilution method; outline: as §1
[10] = tested on: Prevotella denticola; experiment: Antimicrobial activity against Prevotella denticola under anaerobic conditions after 44 hrs by CLSI-M11-47 protocol based agar dilution method; outline: as §1
[11] = tested on: Anaerococcus murdochii; experiment: Antimicrobial activity against Anaerococcus murdochii under anaerobic conditions after 44 hrs by CLSI-M11-47 protocol based agar dilution method; outline: as §2
[12] = tested on: Actinomyces turicensis; experiment: Antimicrobial activity against Actinomyces turicensis under anaerobic conditions after 44 hrs by CLSI-M11-47 protocol based agar dilution method; conditions: Schaalia turicensis; outline: as §2
[13] = tested on: Cutibacterium acnes; experiment: Antimicrobial activity against Propionibacterium acnes under anaerobic conditions after 44 hrs by CLSI-M11-47 protocol based agar dilution method; outline: as §1
[14] = tested on: Clostridium glycolicum; experiment: Antimicrobial activity against Clostridium glycolicum under anaerobic conditions after 44 hrs by CLSI-M11-47 protocol based agar dilution method; conditions: Terrisporobacter glycolicus; outline: as §2
[15] = tested on: Collinsella aerofaciens; experiment: Antimicrobial activity against Colinsella aerofaciens under anaerobic conditions after 44 hrs by CLSI-M11-47 protocol based agar dilution method; outline: as §2
[16] = tested on: Mogibacterium timidum; experiment: Antimicrobial activity against Mogibacterium timidum under anaerobic conditions after 44 hrs by CLSI-M11-47 protocol based agar dilution method; outline: as §1
[17] = tested on: Schaalia meyeri; experiment: Antimicrobial activity against Actinomyces meyeri under anaerobic conditions after 44 hrs by CLSI-M11-47 protocol based agar dilution method; outline: as §2
[18] = tested on: Eubacterium contortum; experiment: Antimicrobial activity against Eubacterium contortum under anaerobic conditions after 44 hrs by CLSI-M11-47 protocol based agar dilution method; conditions: Faecalicatena contorta; outline: as §2
[19] = tested on: Phocaeicola vulgatus; experiment: Antimicrobial activity against Bacteroides vulgatus under anaerobic conditions after 44 hrs by CLSI-M11-47 protocol based agar dilution method; outline: as §2
[20] = tested on: Atopobium parvulum; experiment: Antimicrobial activity against Atopobium parvulum under anaerobic conditions after 44 hrs by CLSI-M11-47 protocol based agar dilution method; conditions: Lancefieldella parvula; outline: as §2
[21] = tested on: Prevotella bergensis; experiment: Antimicrobial activity against Prevotella bergensis under anaerobic conditions after 44 hrs by CLSI-M11-47 protocol based agar dilution method; conditions: Hallella bergensis; outline: as §1

CCO/N=C(\C(=O)N[C@@H]1C(=O)N2C(C(=O)[O-])=C(Sc3nc(-c4cc[n+](C)cc4)cs3)CS[C@H]12)c1nsc(NP(=O)(O)O)n1 [CEFTAROLINE FOSAMIL]
32 µg/mL: MIC90 [9] | MIC90 [10] | MIC90 [21]
1 µg/mL: MIC90 [1] | MIC90 [11]
4 µg/mL: MIC90 [4]
2 µg/mL: MIC50 [9] | MIC50 [10] | MIC50 [21]
0.25 µg/mL: MIC90 [6] | MIC90 [12] | MIC90 [15] | MIC90 [16] | MIC90 [17] | MIC90 [18] | MIC90 [20]
0.03 µg/mL: MIC50 [7]
≤ 0.008 µg/mL: MIC50 [13]
≤ 0.08 µg/mL: MIC50 [2]
0.06 µg/mL: MIC50 [1] | MIC50 [11] | MIC90 [13]
0.5 µg/mL: MIC50 [3] | MIC50 [4] | MIC50 [5] | MIC50 [8] | MIC50 [14]
64 µg/mL: MIC50 [19]
> 64 µg/mL: MIC90 [19]
0.125 µg/mL: MIC90 [2] | MIC50 [6] | MIC90 [7] | MIC50 [15] | MIC50 [16] | MIC50 [18] | MIC50 [20]
16 µg/mL: MIC90 [3] | MIC90 [5] | MIC90 [8] | MIC90 [14]
0.015 µg/mL: MIC50 [12] | MIC50 [17]

CO/N=C(\C(=O)N[C@@H]1C(=O)N2C(C(=O)O)=C(CSc3nc(=O)c(O)nn3C)CS[C@H]12)c1csc(N)n1 [CEFTRIAXONE]
0.06 µg/mL: MIC90 [13]
16 µg/mL: MIC90 [1] | MIC90 [11]
0.015 µg/mL: MIC50 [13]
2 µg/mL: MIC50 [3] | MIC50 [4] | MIC50 [5] | MIC90 [6] | MIC50 [8] | MIC50 [14] | MIC90 [15] | MIC90 [16] | MIC90 [18] | MIC90 [20]
0.25 µg/mL: MIC50 [1] | MIC50 [7] | MIC50 [11]
> 64 µg/mL: MIC50 [19] | MIC90 [19]
0.125 µg/mL: MIC50 [2] | MIC50 [12] | MIC50 [17]
0.5 µg/mL: MIC90 [2] | MIC50 [6] | MIC90 [7] | MIC90 [12] | MIC50 [15] | MIC50 [16] | MIC90 [17] | MIC50 [18] | MIC50 [20]
1 µg/mL: MIC50 [9] | MIC50 [10] | MIC50 [21]
64 µg/mL: MIC90 [3] | MIC90 [5] | MIC90 [8] | MIC90 [14]
8 µg/mL: MIC90 [4] | MIC90 [9] | MIC90 [10] | MIC90 [21]
